ChEMBL document CHEMBL1153870, “Synthesis of glycose carbamides and evaluation of the induction of erythroid differentiation of human erythroleukemic K562 cells” (Eur J Med Chem, 2009)

Legend:
K562 [1] = assay: Antiproliferative activity against human K562 cells; format: functional, cell-based
In short: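 K562 cells were seeded at 30,000 cells/mL in medium with 10% FBS, penicillin and streptomycin. They were cultured with or without test compounds at the indicated concentrations. Cell number per mL was counted with a Coulter counter on different days after culture set-up.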

K562 [2] = assay: Induction of erythroid differentiation in human K562 cells assessed as benzidine-positive cells after 6 days; format: functional; parameters: concentration or dose not given beside the values
In short: (§1)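 K562 cells were seeded at 30,000 cells/mL in medium with 10% FBS and antibiotics, then exposed to compounds at the indicated concentrations for a 6-day induction period. Hemoglobin-containing cells were scored by benzidine staining and expressed as % benzidine-positive cells. Values are mean ± SD of three independent experiments.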

K562 [3] = assay: Induction of erythroid differentiation in human K562 cells assessed as benzidine-positive cells at 0.5 mM after 6 days; format: functional; in short: as §1
K562 [4] = assay: Induction of erythroid differentiation in human K562 cells assessed as benzidine-positive cells at 20 mM after 6 days; format: functional; in short: as §1
K562 [5] = assay: Induction of erythroid differentiation in human K562 cells assessed as benzidine-positive cells at 0.75 mM after 6 days; format: functional
In short: (§2)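 Erythroid induction was measured with compound combined with a sub-optimal concentration of ara-C. K562 cells were seeded at 30,000 cells/mL in medium with 10% FBS and antibiotics and co-treated for 6 days. Read-out was % benzidine-positive (hemoglobin-containing) cells, given as mean ± SD of three independent experiments.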

K562 [6] = assay: Induction of erythroid differentiation in human K562 cells assessed as benzidine-positive cells at 8 mM after 6 days; format: functional; in short: as §2
K562 [7] = assay: Induction of erythroid differentiation in human K562 cells assessed as benzidine-positive cells at 0.1 mM after 6 days; format: functional; in short: as §1
K562 [8] = assay: Induction of erythroid differentiation in human K562 cells assessed as benzidine-positive cells at 1 mM after 6 days; format: functional; in short: as §1
K562 [9] = assay: Induction of erythroid differentiation in human K562 cells assessed as benzidine-positive cells at 5 mM after 6 days; format: functional; in short: as §1
K562 [10] = assay: Induction of erythroid differentiation in human K562 cells assessed as benzidine-positive cells at 500 mM after 6 days; format: functional; settings: in the assay text read “500 nM” for “500 mM”; in short: as §1

SMILES | IC50 (K562 [1]) [mM] | Activity (K562 [2]) [%] | also measured
CC#CC(=O)N[C@@H]1[C@H]2OC(C)(C)O[C@H]2O[C@@H]1[C@H]1COC(C)(C)O1 | 0.5 | 19 | –
CC1(C)O[C@H]2O[C@H]([C@H]3COC(C)(C)O3)[C@@H](NC(=O)C3CCCC3)[C@H]2O1 | 1 | 21 | –
CC1(C)O[C@H]2O[C@H]([C@H]3COC(C)(C)O3)[C@@H](NC(=O)CCc3ccccc3)[C@H]2O1 | – | – | Activity (K562 [5]): 49%
COc1ccc(OC)c(CC(=O)N[C@H]2[C@H]3OC(C)(C)O[C@H]3O[C@@H]2[C@H]2COC(C)(C)O2)c1 | – | – | Activity (K562 [3]): 50%
CC(C)C(=O)N[C@H]1[C@H]2OC(C)(C)O[C@H]2O[C@@H]1[C@H](O)CO | – | – | Activity (K562 [6]): 66%
CO[C@@H]1O[C@H](CNC(=O)C2CC2)[C@@H]2OC(C)(C)O[C@@H]2[C@H]1O | 0.25 | 27 | –
CCC(=O)N[C@H]1[C@H]2OC(C)(C)O[C@H]2O[C@@H]1[C@H]1COC(C)(C)O1 | 7.5 | 19 | –
CC1(C)O[C@H]2O[C@H]([C@H](O)CO)[C@@H](NC(=O)c3ccc(-c4ccccc4)cc3)[C@H]2O1 | – | – | Activity (K562 [7]): 33%
COc1cccc(CC(=O)N[C@H]2[C@H]3OC(C)(C)O[C@H]3O[C@@H]2[C@H]2COC(C)(C)O2)c1 | – | – | Activity (K562 [8]): 43%
CC1(C)O[C@H]2O[C@H]([C@H](O)CO)[C@H](NC(=O)C(C)(C)C)[C@H]2O1 | – | – | Activity (K562 [9]): 68%
CCCC(=O)NC[C@H]1O[C@H](OC)[C@H](O)[C@H]2OC(C)(C)O[C@H]21 | 0.1 | 18 | –
CCCC(=O)O [BUTYRIC ACID] | 2 | 32.5 | –
Nc1ccn([C@@H]2O[C@H](CO)[C@@H](O)[C@@H]2O)c(=O)n1 [CYTARABINE] | – | 78 | Activity (K562 [10]): 22%
CO[C@H](C(=O)[C@@H](O)[C@@H](C)O)[C@@H]1Cc2cc3cc(O[C@H]4C[C@@H](O[C@@H]5C[C@@H](O)[C@H](O)[C@@H](C)O5)[C@H](O)[C@@H](C)O4)c(C)c(O)c3c(O)c2C(=O)[C@H]1O[C@H]1C[C@@H](O[C@@H]2C[C@@H](O)[C@@H](O[C@@H]3C[C@](C)(O)[C@H](O)[C@@H](C)O3)[C@@H](C)O2)[C@H](O)[C@@H](C)O1 [PLICAMYCIN] | 0.0001 | 86 | –
CO[C@H]1C[C@@H]2CC[C@@H](C)[C@@](O)(O2)C(=O)C(=O)N2CCCC[C@H]2C(=O)O[C@H]([C@H](C)C[C@@H]2CC[C@@H](O)[C@H](OC)C2)CC(=O)[C@H](C)/C=C(\C)[C@@H](O)[C@@H](OC)C(=O)[C@H](C)C[C@H](C)/C=C/C=C/C=C/1C [SIROLIMUS] | 1 | 75.5 | –

Further lines, with some results ahead:

IC50 (K562 [1]) [mM] | SMILES | Activity (K562 [2]) [%] | also measured
0.5 | CCCC(=O)N[C@@H]1[C@H]2OC(C)(C)O[C@H]2O[C@@H]1[C@H](O)CO | 20 | Activity (K562 [3]): 35%
2.5 | COc1ccc(C(=O)N[C@H]2[C@H]3OC(C)(C)O[C@H]3O[C@@H]2[C@H](O)CO)cc1 | 24 | –
5 | CC(C)CC(=O)N[C@@H]1[C@H]2OC(C)(C)O[C@H]2O[C@@H]1[C@H](O)CO | 25 | –
10 | CCCCCC(=O)N[C@@H]1[C@H]2OC(C)(C)O[C@H]2O[C@@H]1[C@H](O)CO | 28 | –
20 | CC1(C)O[C@H]2O[C@H]([C@H](O)CO)[C@@H](NC(=O)C(C)(C)C)[C@H]2O1 | 25 | Activity (K562 [4]): 40%
30 | CCC(=O)N[C@@H]1[C@H]2OC(C)(C)O[C@H]2O[C@@H]1[C@H](O)CO | 20 | –
5 | CCCCC(=O)N[C@@H]1[C@H]2OC(C)(C)O[C@H]2O[C@@H]1[C@H](O)CO | 18 | –
5 | CC(C)(C)CC(=O)N[C@@H]1[C@H]2OC(C)(C)O[C@H]2O[C@@H]1[C@H](O)CO | 15 | –
20 | CCCC(=O)N[C@H]1[C@H]2OC(C)(C)O[C@H]2O[C@@H]1[C@H](O)CO | 20 | Activity (K562 [4]): 40%
